Where a SMILES comes first, the peptide text is derived from it.
Legend:
conscious rats = assay: Respiratory safety, plethysmography in conscious rats; format: in vivo, rat; details: single IV bolus dose up to 415 mg/kg, the highest dose evaluated
dogs [1] = assay: 90-day twice-weekly IV repeated-dose study in dogs; format: in vivo, dog; details: up to 200 mg/kg (highest evaluated)
[2] = tested on: dog-isolated Purkinje fibers; assay: Electrophysiology in dog-isolated Purkinje fibers; format: cell-based; details: concentrations up to 1 mM, the highest evaluated
[3] = Plasma pharmacokinetics in rats; format: in vivo, rat
rats [4] = assay: Pentylenetetrazole convulsant activity; format: in vivo, rat; details: single dose 500 mg/kg IV, 60 min following pentylenetetrazole administration
male or female rats = assay: Behavioral safety; format: in vivo, rat
[5] = tested on: conscious instrumented dogs; assay: Cardiovascular safety in conscious instrumented dogs; format: in vivo, dog; details: single IV bolus doses up to 500 mg/kg
[6] = tested on: subjects with major depressive disorder; assay: Phase IIa safety; format: in vivo, human
Method in brief: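 Randomized, double-blind, placebo-controlled, parallel-group trial at 12 US centres (116 adults). Subjects had MDD by SCID and <25% response (ATRQ) to antidepressants in the current episode, followed by a 14-day antidepressant washout. Each received a single IV infusion over 3–15 min of normal saline or 1, 5, 10 or 30 mg/kg test compound. Subjects stayed ≥24 h in unit, with continuous ECG and pulse oximetry to 4 h, then follow-up visits.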

dogs [7] = assay: Single-dose IV toxicology study in dogs; format: in vivo, dog
Method in brief: (§1)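 Single IV doses up to 1000 mg/kg were given to rats and dogs. End-points were clinical observations, body weight, clinical chemistry, hematology, urinalysis, and gross and microscopic pathology.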

[8] = Plasma pharmacokinetics in dogs; format: in vivo, dog
rats [9] = assay: 90-day twice-weekly IV repeated-dose study in rats; format: in vivo, rat; details: up to 300 mg/kg (highest evaluated)
[10] = Compatibility with human blood, serum and plasma in vitro; details: concentrations up to 3 mg/ml in vitro
mouse = assay: Mouse micronucleus assay; details: in vivo
[11] = Phase I safety and pharmacokinetics study in normal human volunteers; format: in vivo; details: for t1/2 initial / AUC(0-inf) / Cmax / clearance: plasma; for t1/2 initial: normal human volunteers, Mean ± SEM, n = 4; for Vd / AUC(0-inf) / Cmax / clearance: human, iv; for Vd: in vivo
Method in brief: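 Normal volunteers received a single IV dose via the antecubital vein, over a dose range of 0.5–25 mg/kg. Plasma Cmax and AUC were determined, with n = 4 subjects per dose, reported as Mean ± SEM.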

hERG channel = hERG channel (Homo sapiens, UniProt Q12809); assay: hERG assay; format: cell-based; details: concentrations up to 5 mM
rats [12] = assay: Single-dose IV toxicology study in rats; format: in vivo, rat
Method in brief: as §1

mouse lymphoma = assay: Mouse lymphoma assay; format: cell-based
[13] = twice-weekly dosing for 3 months

Sequence of hERG channel (Q12809 whole entry): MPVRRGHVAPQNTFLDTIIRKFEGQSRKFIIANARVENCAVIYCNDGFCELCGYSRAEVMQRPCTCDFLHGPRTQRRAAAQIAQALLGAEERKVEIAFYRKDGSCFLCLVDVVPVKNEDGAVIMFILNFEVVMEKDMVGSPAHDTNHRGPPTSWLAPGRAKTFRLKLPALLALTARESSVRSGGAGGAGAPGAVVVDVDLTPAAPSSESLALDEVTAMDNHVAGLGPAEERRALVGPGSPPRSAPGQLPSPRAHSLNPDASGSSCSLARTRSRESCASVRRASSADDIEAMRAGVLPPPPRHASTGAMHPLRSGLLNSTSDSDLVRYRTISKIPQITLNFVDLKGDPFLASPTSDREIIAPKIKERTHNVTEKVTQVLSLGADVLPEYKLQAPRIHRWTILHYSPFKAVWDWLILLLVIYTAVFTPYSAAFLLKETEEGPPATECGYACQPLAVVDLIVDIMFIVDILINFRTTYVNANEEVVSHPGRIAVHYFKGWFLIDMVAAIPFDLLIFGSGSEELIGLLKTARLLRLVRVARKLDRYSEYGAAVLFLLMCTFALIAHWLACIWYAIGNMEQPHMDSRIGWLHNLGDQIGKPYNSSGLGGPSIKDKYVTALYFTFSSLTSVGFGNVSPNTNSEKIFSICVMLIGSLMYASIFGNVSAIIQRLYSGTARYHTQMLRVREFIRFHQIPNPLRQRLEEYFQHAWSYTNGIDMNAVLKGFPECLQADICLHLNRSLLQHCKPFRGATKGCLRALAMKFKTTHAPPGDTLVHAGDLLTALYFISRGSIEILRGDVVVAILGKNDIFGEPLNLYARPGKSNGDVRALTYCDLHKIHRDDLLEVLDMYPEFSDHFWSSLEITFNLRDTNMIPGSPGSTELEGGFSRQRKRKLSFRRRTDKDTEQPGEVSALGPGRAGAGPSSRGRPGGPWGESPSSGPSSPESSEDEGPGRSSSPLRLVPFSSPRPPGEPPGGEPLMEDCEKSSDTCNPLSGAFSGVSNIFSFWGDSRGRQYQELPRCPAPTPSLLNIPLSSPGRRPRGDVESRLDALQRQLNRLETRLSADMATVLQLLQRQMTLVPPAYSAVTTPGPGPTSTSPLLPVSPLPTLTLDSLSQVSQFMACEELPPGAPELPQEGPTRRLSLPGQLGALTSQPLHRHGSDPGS

With `C[C@@H](O)[C@H](N)C(=O)N1CCC[C@H]1C(=O)N1CCC[C@H]1C(=O)N[C@H](C(N)=O)[C@@H](C)O` [GLYX-13] (H-TPPT-NH2) the respiratory parameters (conscious rats) was “nor did GLYX-13 affect any respiratory parameter”, the “tolerability, repeated dose” value (dogs [1]) was “well tolerated” and the “electrophysiological parameters in Purkinje fibers” value [2] was “did not significantly alter any of the electrophysiological parameters”. The plasma half-life ([3]; 30 – 300 mg/kg IV) was 2 to 3 min, the “half-life after repeated dosing” value [3, 13] was “retained its short half-life” and the convulsant activity (rats [4]) was “did not affect convulsant activity”. For the same compound, the “hyperlocomotion (signal for psychotomimetic effects)” value (male or female rats; any dose evaluated) was “did not induce hyperlocomotion”, the adverse behavioral responses (male or female rats; single doses up to 500 mg/kg IV, the highest dose evaluated, male or female rats) was “No adverse behavioral responses” and the motor coordination (male or female rats; up to 500 mg/kg IV, male or female rats) was “did not affect motor coordination”. The “heart rate, blood pressure, ECG parameters” value [5] was “nor did GLYX-13 administered at single IV bolus doses up to 500 mg/kg affect heart rate, blood pressure, or any ECG parameter”, the “suicidality (Columbia-Suicide Severity Rating Scale)” value ([6]; 14- or 28-day course of observation following dosing) was “did not cause any increase in suicidality” and the “BPRS+ score (psychotomimetic effects)” value ([6]; any time following dosing) was “did not increase BPRS+ score”. For the same compound, the “treatment-related serious adverse events” value ([6]; single IV dose 1, 5, 10 or 30 mg/kg) was “No treatment-related serious adverse events”, the Ames mutagenesis (Ames mutagenesis assay) was “inactive” and the “tolerability, single doses” value (dogs [7]; doses up to 500 mg/kg IV) was “well tolerated”. For the same compound, the “toxicology findings, single dose” value (dogs [7]; doses up to 1000 mg/kg IV) was “No observational, body weight, clinical chemistry, hematology, urinalysis, or gross or microscopic pathological signals were observed”, the plasma half-life ([8]; 20 – 200 mg/kg IV) was 5 to 8 min and the “half-life after repeated dosing” value [8, 13] was “retained its short half-life”. For the same compound, the “tolerability, repeated dose” value (rats [9]) was “well tolerated”, the “compatibility with human blood, serum, and plasma” value [10] was “completely compatible” and the mouse micronucleus assay (mouse) was “inactive”. The t1/2 initial ([11]; 1 mg/kg IV) was 4.7 ± 0.5 min, the t1/2 initial ([11]; 5 mg/kg IV) was 7.4 ± 0.9 min and the t1/2 initial ([11]; 10 mg/kg IV) was 9.0 ± 0.6 min. For the same compound, the t1/2 initial ([11]; 20 mg/kg IV) was 14.0 ± 2.1 min, the “increase of Cmax with dose” value ([11]; dose range 0.5 – 10 mg/kg IV) was “supralinearly” and the “increase of AUC with dose” value ([11]; dose range 0.5 – 25 mg/kg IV) was “supralinearly”. The “increase of Cmax with dose” value ([11]; dose range 10–25 mg/kg IV) was “linearly”, the Vd ([11]; 1 mg/kg) was 0.17 ± 0.03 L/kg and the Vd ([11]; 5 mg/kg) was 0.31 ± 0.14 L/kg. The Vd ([11]; 10 mg/kg) was 0.12 ± 0.01 L/kg, the Vd ([11]; 20 mg/kg) was 0.1 ± 0.03 L/kg and the AUC(0-inf) ([11]; 1 mg/kg) was 533 ng·h/mL. The Cmax ([11]; 1 mg/kg) was 5.2 ± 0.9 µg/mL, the clearance ([11]; 1 mg/kg) was 33.7 mL/min/kg and the AUC(0-inf) ([11]; 5 mg/kg) was 4800 ng·h/mL. For the same compound, the Cmax ([11]; 5 mg/kg) was 26 ± 11 µg/mL, the clearance ([11]; 5 mg/kg) was 34.8 mL/min/kg and the AUC(0-inf) ([11]; 10 mg/kg) was 19400 ng·h/mL. For the same compound, the Cmax ([11]; 10 mg/kg) was 100 ± 21 µg/mL, the clearance ([11]; 10 mg/kg) was 9 mL/min/kg and the AUC(0-inf) ([11]; 20 mg/kg) was 67200 ng·h/mL. The Cmax ([11]; 20 mg/kg) was 182 ± 56 µg/mL, the clearance ([11]; 20 mg/kg) was 5 mL/min/kg and the “current through the hERG channel” value (hERG channel) was “did not affect current through the hERG channel”. The “tolerability, single doses” value (rats [12]; doses up to 500 mg/kg IV) was “well tolerated”, the “toxicology findings, single dose” value (rats [12]; doses up to 1000 mg/kg IV) was “No observational, body weight, clinical chemistry, hematology, urinalysis, or gross or microscopic pathological signals were observed” and the mouse lymphoma assay (mouse lymphoma) was “inactive”.

From paper PMC4721220 (Expert opinion on investigational drugs, 2013)
